According to ChEMBL document CHEMBL3272147, “Nonapeptide ethylamide inhibitors of the luteinizing hormone-releasing hormone (LH-RH) having a D-alanyl residue in position 6 and variations at positions 2 and 3” (1977):
The source made the active and inactive calls. The calls are words filed in the database; no cut-off is given here.

Key:
[1] = molecular target: T1, Gonadotropin-releasing hormone receptor (Rattus norvegicus) (UniProt P30969); assay: Agonist activity at LH-RH receptor in Sprague-Dawley rat pituitary gland assessed as change in follicle-stimulating hormone release in medium at 10 ug/ml incubated for 4 hrs measured every hour for 4 hrs by RIA relative to vehicle-treated control
T1 sequence (whole entry): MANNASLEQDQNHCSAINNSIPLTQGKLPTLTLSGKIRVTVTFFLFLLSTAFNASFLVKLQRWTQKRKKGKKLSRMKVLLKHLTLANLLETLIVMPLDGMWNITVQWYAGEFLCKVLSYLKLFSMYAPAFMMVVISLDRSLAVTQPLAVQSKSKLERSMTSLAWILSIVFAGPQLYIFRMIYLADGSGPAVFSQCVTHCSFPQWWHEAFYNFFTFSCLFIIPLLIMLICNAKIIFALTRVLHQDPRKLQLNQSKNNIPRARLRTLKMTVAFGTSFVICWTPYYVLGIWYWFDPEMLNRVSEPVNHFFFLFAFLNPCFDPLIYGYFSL
Method in brief: (§1)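 Pituitaries from 20-day-old female Sprague-Dawley rats, two per 1 mL lactated Ringer's, incubated 6 h total at 37 °C with shaking. Medium removed hourly for LH and FSH RIA and replaced with fresh medium. Analogue alone added at I3–I6. Values expressed as ng of standards LH-LER-1240-2 (0.60 NIH-LH-S1 unit/mg) and FSH 2.1 × NIH-FSH-S1 units/mg; change versus control with SEM and p.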

[2] = molecular target: T1, Gonadotropin-releasing hormone receptor (Rattus norvegicus); assay: (§2) Antagonist activity at LH-RH receptor in Sprague-Dawley rat pituitary gland assessed as change in 0.3 ng/mL LH-RH-induced follicle-stimulating hormone release in medium at 10 ug/ml preincubated for 2 hrs followed by LH-RH addition at 5th and 6th hr 5 mins post drug addition and measured every hour for 4 hrs by RIA relative to vehicle-treated control
Method in brief: (§3)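 Two pituitaries from 20-day-old female Sprague-Dawley rats per 1 mL lactated Ringer's, incubated 6 h at 37 °C with shaking, medium collected and replaced hourly for LH/FSH RIA. Analogue added at I3, I4, I5 and I6; LH-RH added 5 min after the peptide at I5 and I6. Results given as Δ ng/mL against LH-LER-1240-2 and NIH-FSH-S1-based standards, with SEM and p.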

[3] = molecular target: T1, Gonadotropin-releasing hormone receptor (Rattus norvegicus); assay: Agonist activity at LH-RH receptor in Sprague-Dawley rat pituitary gland assessed as change in luteinizing hormone release in medium at 10 ug/ml incubated for 4 hrs measured every hour for 4 hrs by RIA relative to vehicle-treated control; method in brief: as §1
[4] = molecular target: T1, Gonadotropin-releasing hormone receptor (Rattus norvegicus); assay: as §2, with “luteinizing” for “follicle-stimulating”, “1” for “10”; method in brief: as §3
[5] = molecular target: T1, Gonadotropin-releasing hormone receptor (Rattus norvegicus); assay: as §2, with “luteinizing” for “follicle-stimulating”; method in brief: as §3
[6] = molecular target: T1, Gonadotropin-releasing hormone receptor (Rattus norvegicus); assay: as §2, with “1” for “10”; method in brief: as §3
[7] = molecular target: T1, Gonadotropin-releasing hormone receptor (Rattus norvegicus); assay: Agonist activity at LH-RH receptor in Sprague-Dawley rat pituitary gland assessed as change in follicle-stimulating hormone release in medium at 100 ug/ml incubated for 4 hrs measured every hour for 4 hrs by RIA relative to vehicle-treated control; method in brief: as §1
[8] = molecular target: T1, Gonadotropin-releasing hormone receptor (Rattus norvegicus); assay: Agonist activity at LH-RH receptor in Sprague-Dawley rat pituitary gland assessed as change in luteinizing hormone release in medium at 100 ug/ml incubated for 4 hrs measured every hour for 4 hrs by RIA relative to vehicle-treated control; method in brief: as §1
[9] = molecular target: T1, Gonadotropin-releasing hormone receptor (Rattus norvegicus); assay: as §2, with “luteinizing” for “follicle-stimulating”, “0.1” for “10”; method in brief: as §3
[10] = molecular target: T1, Gonadotropin-releasing hormone receptor (Rattus norvegicus); assay: as §2, with “0.1” for “10”; method in brief: as §3
[11] = molecular target: T1, Gonadotropin-releasing hormone receptor (Rattus norvegicus); assay: as §2, with “100” for “10”; method in brief: as §3
[12] = molecular target: T1, Gonadotropin-releasing hormone receptor (Rattus norvegicus); assay: as §2, with “luteinizing” for “follicle-stimulating”, “100” for “10”; method in brief: as §3
[13] = molecular target: T1, Gonadotropin-releasing hormone receptor (Rattus norvegicus); assay: as §2, with “0.6” for “0.3”, “1” for “10”; method in brief: as §3
[14] = molecular target: T1, Gonadotropin-releasing hormone receptor (Rattus norvegicus); assay: as §2, with “0.6” for “0.3”, “luteinizing” for “follicle-stimulating”; method in brief: as §3
[15] = molecular target: T1, Gonadotropin-releasing hormone receptor (Rattus norvegicus); assay: as §2, with “0.6” for “0.3”, “luteinizing” for “follicle-stimulating”, “1” for “10”; method in brief: as §3
[16] = molecular target: T1, Gonadotropin-releasing hormone receptor (Rattus norvegicus); assay: as §2, with “0.6” for “0.3”; method in brief: as §3
[17] = molecular target: T1, Gonadotropin-releasing hormone receptor (Rattus norvegicus); assay: as §2, with “0.6” for “0.3”, “0.1” for “10”; method in brief: as §3
[18] = molecular target: T1, Gonadotropin-releasing hormone receptor (Rattus norvegicus); assay: as §2, with “0.6” for “0.3”, “luteinizing” for “follicle-stimulating”, “0.1” for “10”; method in brief: as §3
Rattus norvegicus [19] = assay: Inhibition of ovulation in 4 day cycling rat at 750 ug, sc administered through corn oil between 12 to 12:30 pm on proestrous stage; type: functional
Method in brief: (§4)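 Antiovulation test in 4-day cycling rats. A single sc injection of analogue in corn oil was given between 12 and 12:30 p.m. on proestrus. Controls received 0.3 mL of vehicle. Ova shed were counted on estrus.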

Rattus norvegicus [20] = assay: Inhibition of ovulation in 4 day cycling rat at 1.5 mg, sc administered through corn oil between 12 to 12:30 pm on proestrous stage; type: functional, organism-based; method in brief: as §4

Activity [1] [ng/mL]	Activity [2] [ng/mL]	Activity [3] [ng/mL]	Activity [4] [ng/mL]	Activity [5] [ng/mL]	Activity [6] [ng/mL]	Activity [7] [ng/mL]	Activity [8] [ng/mL]	Activity [9] [ng/mL]	Activity [10] [ng/mL]	Activity [11] [ng/mL]	Activity [12] [ng/mL]	Activity [13] [ng/mL]	Activity [14] [ng/mL]	Activity [15] [ng/mL]	Activity [16] [ng/mL]	Activity [17] [ng/mL]	Activity [18] [ng/mL]	Compound	inhibition (Rattus norvegicus [19])	inhibition (Rattus norvegicus [20])
490	1640	8	272	63	4320													CCNC(=O)[C@@H]1CCCN1C(=O)[C@H](CCCNC(=N)N)NC(=O)[C@H](CC(C)C)NC(=O)[C@@H](C)NC(=O)[C@H](Cc1ccc(O)cc1)NC(=O)[C@H](CO)NC(=O)[C@H](CC(C)C)NC(=O)[C@@H](NC(=O)[C@@H]1CCC(=O)N1)C(C)C		
	1460		60	45	3980	712	73	166	5110									CCNC(=O)[C@@H]1CCCN1C(=O)[C@H](CCCNC(=N)N)NC(=O)[C@H](CC(C)C)NC(=O)[C@@H](C)NC(=O)[C@H](Cc1ccc(O)cc1)NC(=O)[C@H](CO)NC(=O)[C@H](CC(C)C)NC(=O)[C@H](CC(C)C)NC(=O)[C@@H]1CCC(=O)N1		
	1630		70	28	2240	-282	13			-516	12							CCCC[C@H](NC(=O)[C@H](CC(C)C)NC(=O)[C@@H]1CCC(=O)N1)C(=O)N[C@@H](CO)C(=O)N[C@@H](Cc1ccc(O)cc1)C(=O)N[C@H](C)C(=O)N[C@@H](CC(C)C)C(=O)N[C@@H](CCCNC(=N)N)C(=O)N1CCC[C@H]1C(=O)NCC		
						-782	-6			3310	169							CCNC(=O)[C@@H]1CCCN1C(=O)[C@H](CCCNC(=N)N)NC(=O)[C@H](CC(C)C)NC(=O)[C@@H](C)NC(=O)[C@H](Cc1ccc(O)cc1)NC(=O)[C@H](CO)NC(=O)CNC(=O)[C@H](CC(C)C)NC(=O)[C@@H]1CCC(=O)N1		
	549		77	47	1560	1380	59	130	3120									CCNC(=O)[C@@H]1CCCN1C(=O)[C@H](CCCNC(=N)N)NC(=O)[C@H](CC(C)C)NC(=O)[C@@H](C)NC(=O)[C@H](Cc1ccc(O)cc1)NC(=O)[C@H](CO)NC(=O)[C@H](CC(C)C)NC(=O)[C@H](Cc1ccccc1)NC(=O)[C@@H]1CCC(=O)N1		
						-204	-66					2700	-7	32	-883	3980	221	CCC[C@H](NC(=O)[C@H](Cc1ccccc1)NC(=O)[C@@H]1CCC(=O)N1)C(=O)N[C@@H](CO)C(=O)N[C@@H](Cc1ccc(O)cc1)C(=O)N[C@H](C)C(=O)N[C@@H](CC(C)C)C(=O)N[C@@H](CCCNC(=N)N)C(=O)N1CCC[C@H]1C(=O)NCC		
	2000		93	45	3900			213	5120									CCC[C@H](NC(=O)[C@H](CC(C)C)NC(=O)[C@@H]1CCC(=O)N1)C(=O)N[C@@H](CO)C(=O)N[C@@H](Cc1ccc(O)cc1)C(=O)N[C@H](C)C(=O)N[C@@H](CC(C)C)C(=O)N[C@@H](CCCNC(=N)N)C(=O)N1CCC[C@H]1C(=O)NCC		
						564	18					3090	36	73	-1	7370	193	CCNC(=O)[C@@H]1CCCN1C(=O)[C@H](CCCNC(=N)N)NC(=O)[C@H](CC(C)C)NC(=O)[C@@H](C)NC(=O)[C@H](Cc1ccc(O)cc1)NC(=O)[C@H](CO)NC(=O)[C@H](CC(C)C)NC(=O)[C@H](Cc1c[nH]c2ccccc12)NC(=O)[C@@H]1CCC(=O)N1	Active	Active
	1760		186	-53	3330	-227	61											CCNC(=O)[C@@H]1CCCN1C(=O)[C@H](CCCNC(=N)N)NC(=O)[C@H](CC(C)C)NC(=O)[C@@H](C)NC(=O)[C@H](Cc1ccc(O)cc1)NC(=O)[C@H](CO)NC(=O)[C@H](CC(C)C)NC(=O)[C@@H](NC(=O)[C@@H]1CCC(=O)N1)[C@@H](C)CC		
	3480			150		866	1			1780	45							CCNC(=O)[C@@H]1CCCN1C(=O)[C@H](CCCNC(=N)N)NC(=O)[C@H](CC(C)C)NC(=O)[C@@H](C)NC(=O)[C@H](Cc1ccc(O)cc1)NC(=O)[C@H](CO)NC(=O)[C@H](CC)NC(=O)[C@H](CC(C)C)NC(=O)[C@@H]1CCC(=O)N1		
